Assay results: ChEMBL document CHEMBL2429835
≈ marks a conversion by molar mass, not a printed value. Calls of active or inactive are those of the source. The calls are words filed in the database; no cut-off is given here.

Experiments:
[1] = tested on: Mycobacterium tuberculosis; assay: Antimycobacterial activity against Mycobacterium tuberculosis H37Rv ATCC 27294 by microplate Alamar blue assay; assay type: functional
How it was run: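 Strain (H37Rv or ATCC single-drug-resistant isolates) grown to late log phase in 7H9 with 0.2% glycerol, 0.05% Tween80, 10% OADC. Cells washed into PBS, passed through 8 μm filter, frozen; CFU titred on 7H11 agar. MABA MIC is the lowest concentration giving ≥90% growth inhibition versus untreated controls.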

[2] = Selectivity index, ratio of IC50 for african green monkey Vero cells to MIC90 for Mycobacterium tuberculosis H37Rv ATCC 27294 by microplate Alamar blue assay; assay type: functional
Vero = assay: Cytotoxicity against african green monkey Vero cells after 72 hrs by MTS-PMS assay; assay type: cell-based; conditions: Chlorocebus sabaeus
How it was run: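 Vero cells in EMEM with 10% FBS at 37 °C, 5% CO2, diluted to 10^6 cells/mL. Exposed to 2-fold serial dilutions for 72 h at 37 °C.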

[3] = tested on: Mycobacterium tuberculosis; assay: Antimycobacterial activity against Mycobacterium tuberculosis H37Rv ATCC 27294 incubated for 10 days under low oxygen condition followed by normoxic environment for 28 hrs by low oxygen recovery assay; assay type: functional
How it was run: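 Luciferase (luxAB) reporter strain adapted to low oxygen in a fermenter. Exposed to samples for 10 days at 37 °C under hypoxia, then 28 h normoxic at 37 °C. Luminescence read; MIC is the lowest concentration cutting luminescence by ≥90% versus untreated cultures.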

Mycobacterium marinum [4] = assay: Antimycobacterial activity against Mycobacterium marinum ATCC 927 after 6 days by microplate Alamar blue assay; assay type: functional; conditions: ATCC 927, 144 h
Pseudomonas aeruginosa = assay: Antibacterial activity against Pseudomonas aeruginosa ATCC 27853 at 100 ug/ml by broth microdilution method; assay type: functional, organism-based
How it was run: (§1)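 Broth microdilution per NCCLS guidelines; growth read spectrophotometrically at 570 nm, except S. pneumoniae at 490 nm, which was tested with 2% HBL supplement. Compounds tested up to 100 μg/mL.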

Staphylococcus aureus = assay: Antibacterial activity against Staphylococcus aureus ATCC 29213 at 100 ug/ml by broth microdilution method; assay type: functional, organism-based; how it was run: as §1
Mycobacteroides chelonae = assay: Antimycobacterial activity against Mycobacterium chelonae ATCC 35752 at 100 ug/ml after 9 days by microplate Alamar blue assay; assay type: functional, organism-based
How it was run: (§2)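 MABA in 7H12 (M. abscessus, M. bovis BCG) or 7H9 (others). Pre-dye incubation: M. abscessus 37 °C 3 days; BCG 37 °C 7 days; M. chelonae 30 °C 3 days; M. marinum 30 °C 5 days; M. avium and M. kansasii 37 °C 6 days. Then 20% Tween80 plus Alamar blue added: 4 h (abscessus), 6 days (chelonae), 1 day (others). Tested at 100 μg/mL.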

Mycobacterium kansasii [5] = assay: Antimycobacterial activity against Mycobacterium kansasii ATCC 12478 at 100 ug/ml after 7 days by microplate Alamar blue assay; assay type: functional; how it was run: as §2
[6] = tested on: Mycobacteroides abscessus; assay: Antimycobacterial activity against Mycobacterium abscessus ATCC 19977 at 100 ug/ml after 7 days by microplate Alamar blue assay; assay type: functional
Streptococcus pneumoniae = assay: Antibacterial activity against Streptococcus pneumoniae at 100 ug/ml; assay type: functional, organism-based; how it was run: as §1
[7] = tested on: Mycolicibacterium smegmatis; assay: Antimycobacterial activity against Mycobacterium smegmatis MC2 155 at 100 ug/ml after 3 days by microplate Alamar blue assay; assay type: functional, organism-based; conditions: str. MC2 155
How it was run: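 MABA: 37 °C for 3 days, then Tween80 (20%) and Alamar blue added, 4 h further incubation; fluorescence read-out. Tested at 100 μg/mL.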

Acinetobacter baumannii = assay: Antibacterial activity against Acinetobacter baumannii at 100 ug/ml by broth microdilution method; assay type: functional, organism-based
Mycobacterium avium = assay: Antimycobacterial activity against Mycobacterium avium ATCC 15769 at 100 ug/ml after 7 days by microplate Alamar blue assay; assay type: functional, organism-based; how it was run: as §2
Candida albicans = assay: Antifungal activity against Candida albicans ATCC 90028 at 100 ug/ml by broth microdilution method; assay type: functional, organism-based; how it was run: as §1
Enterococcus faecalis = assay: Antibacterial activity against Enterococcus faecalis ATCC 29212 at 100 ug/ml by broth microdilution method; assay type: functional, organism-based; how it was run: as §1
Escherichia coli = assay: Antibacterial activity against Escherichia coli ATCC 25922 at 100 ug/ml by broth microdilution method; assay type: functional, organism-based; how it was run: as §1
Mycobacterium marinum [8] = assay: Antimycobacterial activity against Mycobacterium marinum ATCC 927 at 100 ug/ml after 6 days by microplate Alamar blue assay; assay type: functional, organism-based; how it was run: as §2
Mycobacterium kansasii [9] = assay: Antimycobacterial activity against Mycobacterium kansasii ATCC 12478 after 7 days by microplate Alamar blue assay; assay type: functional; conditions: ATCC 12478, 168 h; how it was run: as §2

## O=[N+]([O-])c1cn2c(n1)OC[C@@H](OCc1ccc(OC(F)(F)F)cc1)C2 [PRETOMANID]
[1]
  MIC90: 0.02 µg/mL (≈ 0.0557 µM)
[2]
  Selectivity Index: >5000
Vero
  IC50: > 100 µg/mL
[3]
  MIC90: 0.25 µg/mL (≈ 0.696 µM)

## N[C@@H]1CONC1=O [CYCLOSERINE]
[1]
  MIC90: 6.02 µg/mL (≈ 59 µM)
[2]
  Selectivity Index: >17
Vero
  IC50: > 100 µg/mL

## CCOC(=O)c1c(-c2ccccc2)c2cc(Cl)ccc2oc1=O
Mycobacterium marinum [4]
  MIC90: 97.1 µg/mL (≈ 295 µM)
[1]
  MIC90: 44.7 µg/mL (≈ 136 µM)
Pseudomonas aeruginosa
  Activity: inactive
Staphylococcus aureus
  Activity: inactive
Mycobacteroides chelonae
  Activity: inactive
[2]
  Selectivity Index: 0.82
Mycobacterium kansasii [5]
  Activity: inactive
[6]
  Activity: inactive
Streptococcus pneumoniae
  Activity: inactive
[7]
  Activity: inactive
Acinetobacter baumannii
  Activity: inactive
Mycobacterium avium
  Activity: inactive
Candida albicans
  Activity: inactive
Enterococcus faecalis
  Activity: inactive
Escherichia coli
  Activity: inactive
[3]
  MIC90: 37.1 µg/mL (≈ 113 µM)

## CCOC(=O)c1c(-c2ccccc2)c2ccc(Cl)cc2oc1=O
[1]
  MIC90: 35.9 µg/mL (≈ 109 µM)
Pseudomonas aeruginosa
  Activity: inactive
Staphylococcus aureus
  Activity: inactive
Mycobacteroides chelonae
  Activity: inactive
[2]
  Selectivity Index: 1.1
Mycobacterium kansasii [5]
  Activity: inactive
[6]
  Activity: inactive
Streptococcus pneumoniae
  Activity: inactive
[7]
  Activity: inactive
Acinetobacter baumannii
  Activity: inactive
Vero
  IC50: 39.4 µg/mL (≈ 120 µM)
Mycobacterium avium
  Activity: inactive
Candida albicans
  Activity: inactive
Enterococcus faecalis
  Activity: inactive
Escherichia coli
  Activity: inactive
[3]
  MIC90: 23.2 µg/mL (≈ 70.6 µM)
Mycobacterium marinum [8]
  Activity: inactive

## NNC(=O)c1ccncc1 [ISONIAZID]
[1]
  MIC90: 0.03 µg/mL (≈ 0.219 µM)
Vero
  IC50: > 100 µg/mL

## O=c1cc(-c2ccccc2)c2cc(Cl)ccc2o1
[1]
  MIC90: > 100 µg/mL
Pseudomonas aeruginosa
  Activity: inactive
Staphylococcus aureus
  Activity: inactive
Mycobacteroides chelonae
  Activity: inactive
Mycobacterium kansasii [5]
  Activity: inactive
[6]
  Activity: inactive
Streptococcus pneumoniae
  Activity: inactive
[7]
  Activity: inactive
Acinetobacter baumannii
  Activity: inactive
Vero
  IC50: > 100 µg/mL
Mycobacterium avium
  Activity: inactive
Candida albicans
  Activity: inactive
Enterococcus faecalis
  Activity: inactive
Escherichia coli
  Activity: inactive
Mycobacterium marinum [8]
  Activity: inactive

## O=c1cc(-c2ccccc2)c2ccc(Cl)cc2o1
[1]
  MIC90: 23.9 µg/mL (≈ 93.1 µM)
Pseudomonas aeruginosa
  Activity: inactive
Staphylococcus aureus
  Activity: inactive
Mycobacteroides chelonae
  Activity: inactive
[2]
  Selectivity Index: 1.27
[6]
  Activity: inactive
Mycobacterium kansasii [9]
  MIC90: 49.3 µg/mL (≈ 192 µM)
Streptococcus pneumoniae
  Activity: inactive
[7]
  Activity: inactive
Acinetobacter baumannii
  Activity: inactive
Vero
  IC50: 30.4 µg/mL (≈ 118 µM)
Mycobacterium avium
  Activity: inactive
Candida albicans
  Activity: inactive
Enterococcus faecalis
  Activity: inactive
Escherichia coli
  Activity: inactive
[3]
  MIC90: 21.9 µg/mL (≈ 85.3 µM)
Mycobacterium marinum [8]
  Activity: inactive

## NC[C@H]1O[C@H](O[C@H]2[C@H](O)[C@@H](O[C@H]3O[C@H](CO)[C@@H](O)[C@H](N)[C@H]3O)[C@H](N)C[C@@H]2N)[C@H](O)[C@@H](O)[C@@H]1O [KANAMYCIN]
[1]
  MIC90: 0.65 µg/mL (≈ 1.34 µM)
[2]
  Selectivity Index: >154
Vero
  IC50: > 100 µg/mL

## CO[C@H]1/C=C/O[C@@]2(C)Oc3c(C)c(O)c4c(O)c(c(/C=N/N5CCN(C)CC5)c(O)c4c3C2=O)NC(=O)/C(C)=C\C=C\[C@H](C)[C@H](O)[C@@H](C)[C@@H](O)[C@@H](C)[C@H](OC(C)=O)[C@@H]1C [RIFAMPIN]
[1]
  MIC90: 0.08 µg/mL (≈ 0.0972 µM)
Vero
  IC50: > 100 µg/mL
[3]
  MIC90: < 0.05 µg/mL

## CN[C@@H]1[C@H](O[C@H]2[C@H](O[C@H]3[C@H](O)[C@@H](O)[C@H](N=C(N)N)[C@@H](O)[C@@H]3N=C(N)N)O[C@@H](C)[C@]2(O)C=O)O[C@@H](CO)[C@H](O)[C@H]1O [STREPTOMYCIN]
[1]
  MIC90: 0.12 µg/mL (≈ 0.206 µM)
[2]
  Selectivity Index: >833
Vero
  IC50: > 100 µg/mL
[3]
  MIC90: 1.07 µg/mL (≈ 1.84 µM)
